Molecules are shown by their SMILES. Activity calls are given as the source filed them. The calls are words filed in the database; no cut-off is given here.

The species entered for series [1] is Homo sapiens. Put plainly: Antiinvasive activity against human PC-3M-CT+ cells at 50 uM after 48 hrs by spheroid disaggregation assay. It is filed as functional, cell-based. The method, boiled down:
(§1)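 Spheroids formed from 5 × 10^4 cells/mL in serum-free RPMI 1640 rocked in low-attachment wells at 37 °C for 2 days (150-300 µm, ~4 × 10^4 cells each). Single spheroid placed on ECM-coated well in serum-free medium, t=0 set 1 h after plating. Photographed at t=0, cultured 48 h at 37 °C, fixed, Diff-Quik stained. Migration diameter measured by micrometer minus initial diameter; given as average percent increase in surface area.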

The subject of a further series is Escherichia coli. Description: Antimicrobial activity against Escherichia coli up to 50 ug/mL. It is filed as functional, organism-based.
For series [2], the species on record is Homo sapiens. Description: Antiinvasive activity against human PC-3M-CT+ cells at 200 uM after 48 hrs by spheroid disaggregation assay. It counts as functional, cell-based. The method, boiled down:
as §1

The subject of another series is Candida albicans. Description: Antimicrobial activity against Candida albicans up to 50 ug/mL. It is filed as functional, organism-based.
For series [3], the species on record is Homo sapiens. Description: Antiinvasive activity against human PC-3M-CT+ cells at 100 uM after 48 hrs by spheroid disaggregation assay. It is filed as functional, cell-based. The essentials:
as §1

The subject of series [4] is +SA cell. Put plainly: Antiproliferative activity against mouse +SA cells assessed as cell viability at 30 uM after 4 days by MTT assay. It is filed as functional, cell-based. The method, boiled down:
(§2)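 Highly malignant +SA mouse mammary epithelial cells kept in serum-free medium with 10 ng/mL EGF and 10 µg/mL insulin as mitogens. Seeded 5 × 10^4 cells/well, 6 wells/group, fed medium with compound at 0.01-1000 µM. Viable cell number determined by MTT colorimetric assay after 4 days in culture, compared against vehicle control.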

In the next series the test system is Cryptococcus neoformans. Description: Antimicrobial activity against Cryptococcus neoformans up to 50 ug/mL. It counts as functional, organism-based.
In the next series the test system is Vero. Description: Cytotoxicity against african green monkey Vero cells. Particulars: chlorocebus sabaeus. It is filed as cell-based.
The next series relates to Staphylococcus aureus. Put plainly: Antimicrobial activity against methicillin-resistant Staphylococcus aureus up to 50 ug/mL. It is filed as functional, organism-based.
Series [5] relates to Mycobacterium intracellulare. Put plainly: Antimicrobial activity against Mycobacterium intracellular up to 50 ug/mL. It counts as functional, organism-based.
Another series relates to Aspergillus fumigatus. Description: Antimicrobial activity against Aspergillus fumigatus up to 50 ug/mL. It is filed as functional, organism-based.
Another series deals with Pseudomonas aeruginosa. Put plainly: Antimicrobial activity against Pseudomonas aeruginosa up to 50 ug/mL. It is filed as functional, organism-based.
The species named for series [6] is Homo sapiens. Put plainly: Antiinvasive activity against human PC-3M-CT+ cells at 25 uM after 48 hrs by spheroid disaggregation assay. It is filed as functional, cell-based. The method, boiled down: as §1
The nature of series [7]: Antiproliferative activity against mouse +SA cells assessed as cell viability after 4 days by MTT assay. As to conditions: 96 h. It is filed as functional, cell-based. The essentials: as §2
For orientation: Tetrazolium assays rely on reduction of a dye to a coloured formazan, in cell work by metabolically active cells.

The test system of series [8] is +SA cell. Put plainly: Antiproliferative activity against mouse +SA cells assessed as cell viability at 20 uM after 4 days by MTT assay. It is filed as functional, cell-based. The essentials:
as §2

Consider `C=C1C=C2[C@@H](CC1)[C@H](C)[C@H](OC(C)=O)C[C@H]2[C@H](C)C(OC(C)=O)C(=O)C=C(C)C` (stereo partly drawn) [SINULODURIN A], for which the result in the series filed under Homo sapiens [1], in the series listed under Homo sapiens [2], in the series listed under Homo sapiens [3], with +SA cell [4] and in the series listed under Homo sapiens [6] was Active. The result (with Escherichia coli; in the series on Candida albicans; in the series with Cryptococcus neoformans; in the series with Staphylococcus aureus; in series [5]; with Aspergillus fumigatus) was inactive. In the series with Pseudomonas aeruginosa, the outcome was inactive. In addition, the Activity result with Vero is listed as “Not Active”.

A word on the IC50: it is the midpoint of a concentration-inhibition curve. On to `CC(C)=CCC/C(C)=C/CC/C(C)=C/CC[C@]1(C)CCc2cc(O)cc(C)c2O1` [DELTA-TOCOTRIENOL], for which the IC50 in [7] stood at 7 µM.

With `C=C1C=C2[C@@H](C[C@@H]1O)[C@@H](C)CC[C@@H]2[C@@H](C)CCC=C(C)C`, the outcome (in the series with Escherichia coli; with Candida albicans; in the series with Cryptococcus neoformans; with Staphylococcus aureus; in [5]; in the series on Aspergillus fumigatus) was inactive. In the series on Pseudomonas aeruginosa, the outcome was inactive. In addition, the Activity entry with Vero is listed as “Not Active”.

On to `C=C1C=C2[C@@H](CC1)[C@H](C)CC[C@H]2[C@H](C)C(OC(C)=O)C(=O)C=C(C)C` (stereo partly drawn) [SINULODURIN B], for which the result in the series filed under Homo sapiens [1], in the series filed under Homo sapiens [2], with +SA cell [8], in the series listed under Homo sapiens [3] and in the series listed under Homo sapiens [6] was Active. Also, the result (with Escherichia coli; in the series with Candida albicans; in the series with Cryptococcus neoformans; in the series with Staphylococcus aureus; in series [5]; with Aspergillus fumigatus) was inactive. In addition, the result with Pseudomonas aeruginosa was inactive. Also, the Activity entry with Vero is recorded as “Not Active”.

As to `C=C1C=C2[C@H](CC1)[C@@H](C)CC[C@@H]2[C@@H](C)CCC=C(C)C`, the outcome (in the series with Escherichia coli; with Candida albicans; with Cryptococcus neoformans; with Staphylococcus aureus; in [5]; in the series with Aspergillus fumigatus) was inactive. Moreover, the result with Pseudomonas aeruginosa was inactive. The Activity result in the series with Vero is given as “Not Active”.

These data come from ChEMBL document CHEMBL1155884, “Sinulodurins A and B, antiproliferative and anti-invasive diterpenes from the soft coral Sinularia dura” (J Nat Prod, 2008).
